Only some compounds are listed: those with a hit (about 2.3% of all), similar ones and a draw of the others.
LMPTP block: LMPTP (human) inhibition. P24666. recombinant LMPTP-A, OMFP fluorogenic substrate, fluorescence intensity. inhibition, % at 20 µM. hit rate 0.22% among 360,000. AID 651560;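 active means compounds that cut the enzyme signal by at least half of the control window in the single-dose screen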;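 further: plate controls were DMSO wells with enzyme plus substrate for no effect and substrate without enzyme for full effect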
Target sequence (P24666 whole entry, looked up): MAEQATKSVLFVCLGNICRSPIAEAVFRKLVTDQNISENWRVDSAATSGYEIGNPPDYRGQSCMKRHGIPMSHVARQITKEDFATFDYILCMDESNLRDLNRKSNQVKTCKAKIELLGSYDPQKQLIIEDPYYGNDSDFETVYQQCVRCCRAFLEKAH
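Test system: LMPTP-A phosphatase enzyme; input: 0.625 nM LMPTP-A final; reagent: OMFP substrate, 400 µM final; compound dosing: 20 µM single dose, 3% DMSO; incubation: 50 min dark incubation at room temperature; measured by: endpoint fluorescence intensity from OMFP dephosphorylation; measure: % inhibition relative to no-enzyme and uninhibited control wells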
SUMO1 PPI mod: alters human SUMO1 binding to SIM partners; inhibition, % at 20 µM; SUMO1 binding to a labelled peptide, TR-FRET, 1 h; hit rate 0.33% among 360,000; in the data active means inhibition above about 37%
Target sequence (P63165 whole entry, looked up): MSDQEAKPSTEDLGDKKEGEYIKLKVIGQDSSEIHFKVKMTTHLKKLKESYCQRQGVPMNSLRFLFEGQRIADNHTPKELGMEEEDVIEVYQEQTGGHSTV
STEP inh: STEP (human) phosphatase inhibition | hit rate 0.25% among 360,000 | recombinant STEP, OMFP fluorogenic substrate, fluorescence | inhibition, % at 20 µM | P54829;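 active means inhibition at 20 µM, scaled per plate between control wells, above about 37%, limit read from the data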;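 further: 0% = DMSO with enzyme and substrate and 100% = substrate only without enzyme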
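Material: STEP (striatal-enriched tyrosine phosphatase) enzyme, cell-free | Medium: 50 mM Bis-Tris pH 6.0 with 2.5 mM DTT and 0.005% Tween 20 | Read-out: Percent inhibition scaled to no-enzyme and uninhibited-enzyme controls, plate-pattern corrected | Signal: Fluorescence read at 480 nm ex / 540 nm em | Times: 20 min reaction, room temperature, in the dark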
Scp1 inh: Scp-1 (human) phosphatase inhibition. Recombinant Scp1, phosphopeptide, malachite green phosphate absorbance. inhibition, % at 20 µM. hit rate 0.88% among 340,000. AID 493091;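 active means inhibition above about 50% at 20 µM, limit read from the data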;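 further: plate controls were DMSO wells with enzyme for no effect and wells lacking enzyme for full effect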
Target sequence (Q9GZU7 76-261 limits assumed): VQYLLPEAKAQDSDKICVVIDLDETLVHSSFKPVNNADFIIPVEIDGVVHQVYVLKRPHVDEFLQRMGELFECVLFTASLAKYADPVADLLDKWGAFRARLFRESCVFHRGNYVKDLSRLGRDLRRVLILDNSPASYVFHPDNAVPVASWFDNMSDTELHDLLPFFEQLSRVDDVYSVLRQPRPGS
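Test system: SCP-1 phosphatase catalytic domain, residues 76-261 | Compound dosing: One concentration, 20 µM, with 1.0% DMSO | Schedule: 45 min room-temperature reaction, 5 min colour, 30 min stabiliser | Detection: Absorbance at 630 nm | Read-out basis: % inhibition of SCP-1 phosphate liberation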
Rpn11 block: blocks the human proteasome subunit Rpn11. inhibition, % at 20 µM. hit rate 0.59% among 360,000. O00487. human 26S proteasome, Ub4-pepOG fluorescence polarization; 20S core pre-blocked with epoxomicin;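 active means inhibition at 20 µM, scaled to each plate's controls, above about 33%, limit read from the data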
DNMT1 inh: DNMT1 (human) enzyme inhibition; P26358; DNMT1 molecular beacon, Hinp1I cleavage, fluorescence; inhibition (reported as % activation of signal), % at 10 µM; hit rate 0.83% among 360,000; in the data active means inhibition above about 50%
Beacon interf DR: shows spectral interference in the DNMT1 beacon assay. shares compounds with DNMT1 inh. molecular beacon fluorescence, spectral interference counter-screen. IC50, µM. 200 tested, under 10 active. AID 602382; call rule not given here
DNMT1 confirm: confirmation of human DNMT1 inhibitors; AID 602385; shares compounds with DNMT1 inh; DNMT1 molecular beacon HinP1I cleavage, fluorescence; hit rate 8% among 2,300; inhibition, % at 10 µM;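 active means average inhibition of at least 30% in the single-concentration confirmation test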
DNMT1 interf: shows spectral interference in the DNMT1 beacon assay; DNMT1 molecular beacon spectral interference counterscreen, fluorescence 485/520; AID 602387; shares compounds with DNMT1 inh; activation (fluorescence interference), % at 10 µM; hit rate 1% among 2,300;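 active means activation of at least 30% at 10 µM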;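 further: DNMT1 catalytic domain with a HinP1I cleavage step and a FAM/dabcyl DNA beacon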
Numbers without * were called inactive.

For ClN=C1C=CC=CC1=NCl the results were LMPTP block 68*, SUMO1 PPI mod 57*, STEP inh 8, Rpn11 block -20, DNMT1 inh 114*, Beacon interf DR >99, DNMT1 confirm 36* and DNMT1 interf -8.
`COc1ccc(S(N)(=O)=O)cc1C(=O)N(C)CC(=O)Nc1ccc(N2CCOCC2)cc1` gave LMPTP block -2, SUMO1 PPI mod -1, STEP inh -2, Scp1 inh 4, Rpn11 block 2 and DNMT1 inh -1.
Cc1nc2ccsc2c(=O)n1-c1ccc(Cl)cc1 was read as LMPTP block -2, SUMO1 PPI mod 5, STEP inh -1, Scp1 inh -8, Rpn11 block 1 and DNMT1 inh -3.
`O=C(CNC(=O)/C=C/c1ccco1)N=Nc1c(O)[nH]c2ccccc12` gave LMPTP block 72*, SUMO1 PPI mod 105*, STEP inh 98*, Scp1 inh 93*, Rpn11 block 38, DNMT1 inh 93*, Beacon interf DR >99, DNMT1 confirm 82* and DNMT1 interf -3.
Screening COC(=O)c1sccc1NC(=O)Cc1ccc(OC)cc1 returned LMPTP block 1, SUMO1 PPI mod 1, STEP inh 2, Scp1 inh -7, Rpn11 block -3, DNMT1 inh 92*, DNMT1 confirm 4 and DNMT1 interf 13.
`CC(/C=C1\SC(=S)N(c2ccc(C(=O)O)cc2)C1=O)=C\c1ccccc1` gave LMPTP block 17, SUMO1 PPI mod 57*, STEP inh 2, Scp1 inh 18, Rpn11 block 4, DNMT1 inh 110*, DNMT1 confirm 6 and DNMT1 interf 0.
`COc1nnc(-c2ccc(C(=O)N3C[C@@H]4C[C@H](C3)c3cccc(=O)n3C4)cc2)c2ccccc12` gave LMPTP block 4, SUMO1 PPI mod -1, STEP inh -3, Scp1 inh 4, Rpn11 block 3 and DNMT1 inh 3.
`COc1cc(S(=O)(=O)NCCOC23CC4CC(CC(C4)C2)C3)c(OC)cc1Cl` gave LMPTP block 0, SUMO1 PPI mod 2, STEP inh 1, Scp1 inh -7, Rpn11 block -1, DNMT1 inh 107*, DNMT1 confirm -2 and DNMT1 interf 3.
O=C(Nc1ccc(N2CCOCC2)cc1)c1ccncc1 was read as LMPTP block 1, SUMO1 PPI mod 5, STEP inh 1, Scp1 inh 4, Rpn11 block 0 and DNMT1 inh 0.
For Oc1ccc(N=Cc2ccc(-c3cccs3)s2)cc1 the results were LMPTP block 33, SUMO1 PPI mod 68*, STEP inh 20, Scp1 inh -7, Rpn11 block 12, DNMT1 inh 77*, DNMT1 confirm 4 and DNMT1 interf 0.
NNC(=O)COc1ccc(-c2nccc(-c3ccc(F)cc3)n2)cc1 was read as LMPTP block 1, SUMO1 PPI mod -4, STEP inh -2, Scp1 inh 5, Rpn11 block 4 and DNMT1 inh -4.
`N#Cc1c(SCC(=O)Nc2nccs2)nc2c(c1-c1ccco1)CCCC2` gave LMPTP block 1, SUMO1 PPI mod 8, STEP inh 7, Scp1 inh -2, Rpn11 block 8, DNMT1 inh 60*, DNMT1 confirm 5 and DNMT1 interf 0.
`Cc1ccc(NC(=O)Cn2cnc3c(nnn3Cc3ccc(F)cc3)c2=O)cc1` gave LMPTP block 0, SUMO1 PPI mod 3, STEP inh 2, Scp1 inh -9, Rpn11 block 4 and DNMT1 inh 6.
O=C(CCCCCn1c(=S)[nH]c2cc3c(cc2c1=O)OCO3)N1CCN(c2ccccc2)CC1 was read as LMPTP block 2, SUMO1 PPI mod 1, STEP inh 4, Scp1 inh -6, Rpn11 block -6, DNMT1 inh 66*, DNMT1 confirm -2 and DNMT1 interf -6.
Screening COc1ccccc1NC(=S)N=Nc1c(O)[nH]c2ccc(Br)cc12 returned LMPTP block 3, SUMO1 PPI mod 1, STEP inh -3, Scp1 inh -2, Rpn11 block 8, DNMT1 inh 89*, DNMT1 confirm 3 and DNMT1 interf -3.
Cc1cc(C(F)(F)F)c(C#N)c(SCC(=O)Nc2nc3ccccc3s2)n1 was read as LMPTP block -1, SUMO1 PPI mod -1, STEP inh -4, Scp1 inh -7, DNMT1 inh 83*, DNMT1 confirm 23 and DNMT1 interf 11.
Screening O=C(Cn1c(=O)oc2cc(S(=O)(=O)N3CCCC3)ccc21)NC1CCCCC1 returned LMPTP block -1, SUMO1 PPI mod 2, STEP inh 8, Scp1 inh 19, Rpn11 block -1 and DNMT1 inh 3.
Screening CN(Cc1ccccc1)C(=O)COc1cccnc1[N+](=O)[O-] returned LMPTP block -1, SUMO1 PPI mod -15, STEP inh -2, Scp1 inh -8, Rpn11 block -5 and DNMT1 inh 0.
Screening COc1ccc(C2/C(=C(\O)c3cccc(OC)c3)C(=O)C(=O)N2c2ccccn2)cc1 (centres undefined) returned LMPTP block -1, SUMO1 PPI mod -12, STEP inh 4, Scp1 inh -2, Rpn11 block -9 and DNMT1 inh -3.
For Cc1noc(C)c1NC(=O)N(C)C[C@H]1Oc2ccc(NC(=O)NC3CCCCC3)cc2C(=O)N([C@H](C)CO)C[C@@H]1C the results were LMPTP block -2, SUMO1 PPI mod 1, STEP inh -1, Scp1 inh 1, Rpn11 block 2 and DNMT1 inh 9.
Screening CCc1nc2ccc(C(=O)NCCOc3ccc(OC)cc3)cn2c1N(CCC(C)C)CCN(C)C returned LMPTP block 0, SUMO1 PPI mod 0, STEP inh 1, Rpn11 block -3 and DNMT1 inh 1.
For N=c1c(S(=O)(=O)c2ccc(Br)cc2)cc2c(=O)n3ccccc3nc2n1Cc1ccco1 the results were LMPTP block 40, SUMO1 PPI mod 12, STEP inh 16, Scp1 inh 23, Rpn11 block 15, DNMT1 inh 86*, DNMT1 confirm 5 and DNMT1 interf 0.

Assay outcomes (PubChem BioAssay)
